# Assay results collected from several papers.
# Lines come from different studies, so protocols differ.
# Target: Testis-specific serine/threonine-protein kinase 1 (TSSK1B, Homo sapiens, UniProt Q9BXA7)
# Sequence (Q9BXA7 1-367, as in one of the studies): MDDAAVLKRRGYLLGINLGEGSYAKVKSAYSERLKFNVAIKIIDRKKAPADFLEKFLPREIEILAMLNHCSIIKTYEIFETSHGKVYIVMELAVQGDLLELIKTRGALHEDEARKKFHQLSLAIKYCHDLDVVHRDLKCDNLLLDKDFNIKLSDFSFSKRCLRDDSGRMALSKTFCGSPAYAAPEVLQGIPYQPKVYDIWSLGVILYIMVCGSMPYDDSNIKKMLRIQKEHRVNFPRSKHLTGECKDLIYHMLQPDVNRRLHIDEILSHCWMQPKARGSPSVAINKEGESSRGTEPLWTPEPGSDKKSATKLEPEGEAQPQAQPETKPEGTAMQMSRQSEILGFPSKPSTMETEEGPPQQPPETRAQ
Structure (SMILES),observed,mode,technique,concentration,endpoint,value
O=C1NC(=O)c2cc(Nc3ccc(F)cc3)c(Nc3ccc(F)cc3)cc21,cell-free assay,,,0.5 µM,remaining signal,90.2%
CCN(CC)CCNC(=O)c1c(C)[nH]c(/C=C2\C(=O)Nc3ccc(F)cc32)c1C,enzyme activity,inhibitor,,10 µM,inhibition,20%
COc1ccc2c(O[C@@H]3C[C@H]4C(=O)N[C@]5(C(=O)O)CC5/C=C\CCCCC[C@H](NC(=O)OC5CCCC5)C(=O)N4C3)cc(-c3csc(NC(=O)C(C)C)n3)nc2c1C (stereo partly drawn),cell-free assay,,competition with immobilised ligand,1 µM,remaining binding,70%
COc1cc2ncnc(Nc3ccc(Oc4ccccc4)cc3C)c2cc1OC,enzyme activity,inhibitor,,1 µM,inhibition,2%
CC(C)(C)c1nc(-c2cccc(NS(=O)(=O)c3c(F)cccc3F)c2F)c(-c2ccnc(N)n2)s1,enzyme activity,inhibitor,radiometric,1 µM,remaining activity,84%
CN(C)C1CCN(CC#Cc2nn(C3CCCC3)c3nc(NCc4ccccc4)ncc23)C1 (stereo not drawn),enzyme activity,inhibitor,FRET,10 µM,inhibition,-8%
O=S(=O)(NC1CCC(c2cc(F)ccc2F)(S(=O)(=O)c2ccc(Cl)cc2)CC1)C(F)(F)F (stereo not drawn),cell-free assay,,competition with immobilised ligand,1 µM,remaining binding,100%
CNc1cccc2cc(C(=O)Nc3ccc(C(=O)O)cc3)c(=O)[nH]c12,enzyme activity,inhibitor,,10 µM,inhibition,2.1%
Nc1ncnc2occ(-c3ccc(NC(=O)Nc4cc(C(F)(F)F)ccc4F)cc3)c12,cell-free assay,inhibitor,,20 µM,remaining signal,52%
CN(C)C(=O)Cn1cc(-c2nc(C3(c4ccc(-c5cnc(N)nc5)cc4)CC3)no2)cn1,cell-free assay,,competition with immobilised ligand,1 µM,remaining binding,100%
COc1cc(/C=C/C(=O)CC(=O)/C=C/c2ccc(O)c(OC)c2)ccc1O,enzyme activity,inhibitor,,1 µM,activity vs control,106%
Cc1sc(C(=O)NC2COC2)cc1-n1cc(NC(=O)Nc2c(F)cccc2Cl)cn1,enzyme activity,inhibitor,,10 µM,remaining activity,103%
C[C@H](c1cccc(C#N)c1)n1cc(Cl)cc(C(N)=O)c1=N,cell-free assay,,competition with immobilised ligand,1 µM,remaining binding,96%
COc1cc(Cl)c(C(=O)N[C@@H](CN[C@H]2CC[C@@H](N)CC2)Cc2ccc(C#N)cc2)cc1-c1ccc(CN[C@H](C)c2ccc(C)cc2)o1,enzyme activity,inhibitor,,1 µM,remaining activity,101%
Cc1ccc(Nc2nccc(N(C)c3ccc4c(C)n(C)nc4c3)n2)cc1S(N)(=O)=O,enzyme activity,inhibitor,,10 µM,inhibition,1%
Cc1ccc(C(=O)Nc2ccc(CN3CCN(C)CC3)c(C(F)(F)F)c2)cc1C#Cc1cnc2cccnn12,enzyme activity,inhibitor,,23.5 nM,remaining activity,83%
Cc1nc(N2CC[C@@H](O)C2)ncc1-c1cc(C(F)(F)F)cc2[nH]ncc12,binding,,competition with immobilised ligand,1 µM,remaining binding,98%
O=C(Nc1cnn(-c2csc(C(=O)NC3COC3)c2)c1)Nc1c(F)cccc1Cl,enzyme activity,inhibitor,,5 µM,remaining activity,107%
Cc1cnc(NC2CCOCC2)nc1-n1cnc(C(=O)NC(CN)c2cc(F)cc(Cl)c2)c1 (stereo not drawn),enzyme activity,inhibitor,radiometric,1 µM,remaining activity,55%
CNC(=O)c1cc(Oc2ccc(NC(=O)Nc3ccc(Cl)c(C(F)(F)F)c3)cc2)ccn1,enzyme activity,inhibitor,,0.3 µM,inhibition,-6%
COc1cc(-c2cn(C3CCc4c(F)cccc4N(CC(F)(F)F)C3=O)nn2)ccc1-n1cnc(C)c1 (stereo not drawn),cell-free assay,,competition with immobilised ligand,1 µM,remaining binding,100%
CCCS(=O)(=O)Nc1ccc(F)c(C(=O)c2c[nH]c3ncc(-c4ccc(Cl)cc4)cc23)c1F,enzyme activity,inhibitor,,1 µM,inhibition,< 10%
CCOCCn1cc(C(=O)Nc2ccc(-n3nc(-c4cccnc4)cc3C(F)(F)F)cn2)ccc1=O,cell-free assay,,competition with immobilised ligand,1 µM,remaining binding,100%
N#CCCc1ccc2c(c1)-c1[nH]c3ccc([N+](=O)[O-])cc3c1CC(=O)N2,cell-free assay,,,0.5 µM,remaining signal,59.2%
